NS3 helicase inh: inhibitors of HCV NS3 helicase, primary screen, biochemical, Cy5 molecular beacon fluorescence | Hepatitis C virus NS3 helicase | NS3 helicase DNA unwinding | inhibition, % at 10.9 µM | actives 0.56% (n = 290,000) | AID 1800, 2009;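 active = inhibition above the mean of all tested compounds plus 3 SD, set per campaign, cut at about 35% in these data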;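 also: 0% = DMSO wells and 100% = thioflavine S control wells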
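System: NS3 helicase fragment of HCV / Schedule: 1 h at 25 °C / Control set: DMSO alone as 0% and 110 µM thioflavine S as 100% / Reagent: Cy5/quencher beacon DNA duplex and ATP to start / Technique: Cy5 fluorescence / Replication: singlicate / Evaluation: % inhibition of end-to-start signal ratio versus controls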
HCV core dimer: inhibitors of HCV core protein dimerization, primary screen, biochemical, TR-FRET, high-throughput. actives 0.33% (n = 300,000). inhibition, % at 5 µM. TR-FRET GST/Flag-core106 dimerization, 1536-well;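 active = inhibition above the mean of all tested compounds plus 3 SD, set per screening campaign, cut at about 45% in these data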
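Assay system – GST-tagged and Flag-tagged HCV core protein residues 1-106 · Quantity – core106 proteins, GST 13.5 nM and Flag 17 nM · Benchmarks – unlabelled core106 and no-GST-core106 wells · Read-out basis – percent inhibition of core106 dimerization signal · Detection – time-resolved FRET, ex 340 nm, em 617 and 671 nm · Schedule – 4 h at 22.5 °C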
EBNA-1 inh: EBNA-1 DNA-binding inhibitors, primary screen, biochemical, fluorescence polarization. inhibition, % at 14.8 µM. actives 0.34% (n = 300,000); in the data active = inhibition above about 28%
ZTA counter: ZTA (EBV) inhibition in EBNA-1 counter-screen. AID 2234. ZTA-DNA binding, fluorescence polarization. inhibition, % at 11 µM. actives 0.15% (n = 320,000). P03206; in the data active = inhibition above about 33%
EBV gp42 block: Epstein-Barr virus gp42 inhibitors, primary screen, biochemical, uHTS, fluorescence polarization; Glycoprotein 42 (Epstein-Barr virus (strain AG876)), Q1HVG2; Fluorescence polarization binding assay, mP read-out; inhibition, % (tested at 21.74 µM); actives 0.42% (n = 220,000); in the data active = inhibition above about 50%
Target sequence (Q1HVG2 whole entry, looked up): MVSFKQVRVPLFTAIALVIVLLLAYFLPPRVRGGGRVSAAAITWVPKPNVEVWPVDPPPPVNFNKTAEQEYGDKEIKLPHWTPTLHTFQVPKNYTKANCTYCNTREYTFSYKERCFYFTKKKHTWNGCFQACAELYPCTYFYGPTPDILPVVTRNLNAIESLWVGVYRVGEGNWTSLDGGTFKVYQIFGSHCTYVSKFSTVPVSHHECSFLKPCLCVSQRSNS
GPR7 antag: GPR7 receptor antagonists, primary screen, cell-based, fluorescence, single concentration; GPR7-expressing cells, fluorescence antagonist assay; AID 1861, 2009; Neuropeptides B/W receptor type 1 (Homo sapiens), P48145; actives 1.1% (n = 290,000); inhibition, % at 4.4 µM; in the data active = inhibition above about 16%, passing the limit was not always enough;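 also: cells stimulated with the agonist NPW; 0% = agonist with vehicle and 100% = vehicle without agonist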
Target sequence (P48145 whole entry, looked up): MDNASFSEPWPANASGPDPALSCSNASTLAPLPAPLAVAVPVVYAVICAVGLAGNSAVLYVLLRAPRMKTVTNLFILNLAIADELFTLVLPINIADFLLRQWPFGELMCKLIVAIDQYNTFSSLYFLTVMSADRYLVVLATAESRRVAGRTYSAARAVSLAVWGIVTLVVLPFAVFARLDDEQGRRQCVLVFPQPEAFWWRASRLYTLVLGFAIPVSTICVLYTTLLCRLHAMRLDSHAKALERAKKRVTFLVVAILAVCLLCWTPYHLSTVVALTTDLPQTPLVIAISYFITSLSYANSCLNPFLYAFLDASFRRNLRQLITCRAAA
EBNA-1 confirm: EBNA-1 DNA-binding inhibitors, retest, confirmation, biochemical, fluorescence polarization, triplicate; inhibition, % at 14.8 µM; shares compounds with EBNA-1 inh; Recombinant EBNA-1 DBD, Cy5-DNA fluorescence polarization; actives 35% (n = 830);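 active = mean inhibition across replicates above a set limit taken from the earlier primary screen, cut at about 28% in these data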;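 also: plate controls were EBNA-1 protein with DMSO for no effect and wells lacking EBNA-1 for full effect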
ZTA DNA inh trip: EBV Zta DNA binding inhibitors, counter-screen for EBNA-1 inhibitor project, biochemical, fluorescence polarization, triplicate. 830 tested, under 10 active. inhibition, % at 11.1 µM. Zta-ZRE DNA binding, Cy5 fluorescence polarization. shares compounds with EBNA-1 inh. AID 2328, 2010;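 active = mean inhibition over triplicates above a set limit taken from the primary EBNA-1 screen, cut at about 37% in these data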;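 also: purified full length Zta protein with Cy5 labeled ZRE DNA probe; 0% = Zta with DMSO and 100% = wells lacking Zta protein; inhibitors lower polarization by freeing the labeled DNA probe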
* = called active by the depositor; · = not tested or not shown; + = active, no number. Hits are enriched below; roughly 2.3% of the tested compounds scored in any of these assays.

SMILES | NS3 helicase inh | HCV core dimer | EBNA-1 inh | ZTA counter | EBV gp42 block | GPR7 antag | EBNA-1 confirm | ZTA DNA inh trip
COc1ccc(CCNC(=O)COc2ccc(C)nc2[N+](=O)[O-])cc1OC | -2 | 2 | 9 | -7 | -24 | 18 | · | ·
Oc1ccc(N=C/C=C/c2ccc(Br)cc2)cc1-c1nc2ccccc2s1 | 33 | 28 | 8 | 0 | 1 | 0 | · | ·
O=C(COc1ccc2c(c1)OCO2)Nc1ccc2c(c1)oc1ccccc12 | 5 | 16 | 71* | 6 | -2 | 7 | 11 | 15
COc1ccc(S(=O)(=O)N2CCOCC2)cc1NC(=O)c1cccc(Cl)c1 | 2 | -9 | 41* | 9 | · | 0 | 20 | -7
COc1ccc(NC(=S)NNC(=S)Nc2cccc(C(F)(F)F)c2)cc1 | -22 | 4 | 169* | -4 | -3 | -7 | 83* | 1
Nc1c(C(=O)NCc2ccc3c(c2)OCO3)nnn1Cc1cccc(F)c1 | -6 | 3 | 76* | -3 | -10 | -13 | 29* | 8
CCOC(=O)c1cnc(SCc2nc(N)nc(Nc3ccc(F)cc3)n2)nc1N | -61 | -2 | 49* | 9 | 9 | -6 | -8 | -9
Cc1c(CCC(=O)NCCCN2CCCC2=O)c(=O)oc2cc(O)ccc12 | 1 | 4 | 9 | 8 | · | -2 | · | ·
COC(=O)CCC(=O)N(CCN(Cc1ccccc1)C(=O)CCC(=O)OC)Cc1ccccc1 | · | 3 | 2 | 11 | · | · | · | ·
O=C(Nc1ccc(-c2nc3ccccc3o2)cc1)c1ccc(N2C(=O)C3C4C=CC(C4)C3C2=O)cc1 (centres undefined) | -5 | 4 | 103* | 28 | -12 | -2 | 112* | 17
CCOC(=O)c1ccc(-c2csc(NC(=O)CN3CCC(C)CC3)n2)cc1 | -43 | -3 | 43* | -12 | · | -17 | 70* | -1
O=C(Cc1ccccc1)Nc1ccc2c(c1)CCC2 | 2 | 1 | -12 | 12 | -9 | 6 | · | ·
O=C(Nc1cccc(S(=O)(=O)NC2=NCCCCC2)c1)c1cc(-c2ccco2)nc2ccccc12 | 10 | 69* | 39* | -1 | 40 | -8 | 18 | -7
CCc1noc(C)c1C(=O)Nc1cc(S(=O)(=O)N2CCOCC2)ccc1OCC(F)(F)F | · | -6 | 79* | 4 | · | · | -8 | -15
COCCn1cnnc1SCC(=O)Nc1cc(OC)c([N+](=O)[O-])cc1C | -10 | 2 | + | 20 | -1 | 0 | -3 | -5
Nc1ccccc1C(O)(Cc1ccccc1)c1ccccc1 (centres undefined) | 12 | -9 | -11 | -22 | · | -7 | · | ·
CCC(=O)Nc1ccc(Cl)c(NC(=S)NC(=O)c2cc3ccccc3o2)c1 | 0 | -3 | 39* | -3 | -19 | -5 | 18 | 3
Cc1ccnc(SCC(=O)N2CCc3ccccc32)n1 | 6 | 6 | 32* | 5 | · | -12 | -1 | 0
O=C(NC(=S)NCc1nc2ccccc2[nH]1)c1ccc(F)cc1 | -3 | 4 | 33* | 20 | -4 | 7 | -13 | -12
Cc1ccc(-c2nn3c(C)nnc3s2)cc1NC(=O)c1ccc(-c2ccc(Cl)cc2Cl)o1 | 19 | 40 | 37* | 13 | -88 | -7 | 2 | -11
CN(C)C(C)(C)/C=C/C(O)(c1ccccc1)c1ccccc1 | -2 | 1 | -3 | -8 | -7 | -11 | · | ·
CN(C)c1ccc(C(=O)c2ccccc2C(=O)O)c(O)c1 | 5 | 6 | -6 | 21 | -19 | -7 | · | ·
CC1CCc2c(sc(NC(=O)COC(=O)c3ccc(NC(=O)CC#N)cc3)c2C#N)C1 (centres undefined) | · | 18 | 0 | 3 | · | · | · | ·
Cn1c(=O)cc(OCC(=O)NCc2cccs2)c2ccccc21 | -12 | 1 | -3 | 0 | -11 | -11 | · | ·
COc1ccc(NC(=O)COC(=O)c2ccc(OCc3ccccc3Cl)c(OC)c2)c(OC)c1 | -1 | 2 | 32* | -4 | -12 | -2 | -8 | -9
SMILES | NS3 helicase inh | HCV core dimer | EBNA-1 inh | ZTA counter | EBV gp42 block | GPR7 antag | EBNA-1 confirm | ZTA DNA inh trip
CCOCCCn1c(SCC(=O)NCc2ccco2)nc2c(sc3ccccc32)c1=O | 2 | 7 | 30* | 9 | -8 | 2 | 0 | 2
O=C(Cn1nnc(-c2ccc(CN3CCOCC3)cc2)n1)Nc1nc(-c2ccccc2)cs1 | -4 | 5 | 48* | -2 | -2 | 4 | 5 | 7
CCOc1ccc(CN(C(=O)c2cc3ccccc3oc2=O)C2CCS(=O)(=O)C2)cc1 (centres undefined) | -1 | -2 | 0 | 7 | -5 | 10 | · | ·
COC(=O)Cc1c(C)c2ccc(OCC(=O)N3CCCC(C)C3)c(C)c2oc1=O (centres undefined) | -1 | 0 | 48* | -7 | · | -1 | -18 | -10
Cc1ccc2c(CC(=O)NNC(=O)c3ccncc3)coc2c1 | · | -1 | -10 | -11 | · | · | · | ·
CCOC(CC(=O)NNC(=O)c1c(-c2c(Cl)cccc2Cl)noc1C)OCC | -2 | -4 | 2 | -1 | -7 | 4 | · | ·
CC(=O)Nc1ccc(S(=O)(=O)N2CCN(Cc3nc4sc(C)c(C)c4c(=O)[nH]3)CC2)cc1 | 0 | 1 | 27* | 0 | -9 | -11 | 55* | 0
Cc1cc(OCC(=O)NCCCn2ccnc2)c2c(C)c(C)c(=O)oc2c1 | 6 | 0 | 3 | 6 | · | -3 | · | ·
Cc1ccc(-n2nc(-c3ccco3)cc2C(=O)O)cc1 | 21 | 6 | 7 | 13 | -12 | 9 | · | ·
O=C(Nc1ccc(S(=O)(=O)Nc2nccs2)cc1)c1ccc(N2C(=O)c3ccccc3C2=O)cc1 | 29 | 54* | 61* | -2 | -69 | 7 | 25 | 31
CC[C@H](C)C(N)c1cn(C(CCCN=C(N)N)C(=O)N2CCNCC2)nn1 (some centres undefined) | · | -8 | 1 | 1 | · | · | · | ·
CC(C)(C)c1ccc(/C=N/Nc2ccc(C(=O)O)cc2)cc1 | 32 | 0 | 2 | 12 | -1 | -12 | · | ·

Screening results deposited in PubChem by several laboratories.
